Assay outcomes from PubChem BioAssay.
KCNQ1 block – human KCNQ1 channel inhibition; actives 1.3% (n = 310,000); P51787; CHO-K1 KCNQ1, FluxOR thallium flux fluorescence; hits give high values; B-score at 10 µM;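 active = compounds whose thallium flux B-score, printed positive for inhibition, exceeds three library SD while starting fluorescence stays within three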;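 note: channel opened by potassium depolarization with thallium stimulus after 20 min compound exposure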
hERG rescue – shields human hERG channel from block by proarrhythmic agents | Q12809 | CHO-hERG, FluxOR thallium flux, dofetilide IC70 present | activation (rescue from dofetilide block), less the hit threshold, % at 10 µM | actives 0.51% (n = 310,000);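 active = activation above the mean of controls blocked by dofetilide plus 5 SD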;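 note: thallium influx through hERG after potassium depolarization seen as dye fluorescence rise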
KCNK3 block – human KCNK3 channel inhibition, primary screen; B-score at 10 µM; CHO-KCNK3 thallium flux, FluxOR fluorescence; hits give low values; actives 0.84% (n = 340,000);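 active = B-score under library mean minus 4 SD, starting fluorescence ratio at most library mean plus 5 SD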;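 note: more negative B-score means stronger inhibition of thallium flux through KCNK3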
Target sequence (O14649 whole entry, looked up): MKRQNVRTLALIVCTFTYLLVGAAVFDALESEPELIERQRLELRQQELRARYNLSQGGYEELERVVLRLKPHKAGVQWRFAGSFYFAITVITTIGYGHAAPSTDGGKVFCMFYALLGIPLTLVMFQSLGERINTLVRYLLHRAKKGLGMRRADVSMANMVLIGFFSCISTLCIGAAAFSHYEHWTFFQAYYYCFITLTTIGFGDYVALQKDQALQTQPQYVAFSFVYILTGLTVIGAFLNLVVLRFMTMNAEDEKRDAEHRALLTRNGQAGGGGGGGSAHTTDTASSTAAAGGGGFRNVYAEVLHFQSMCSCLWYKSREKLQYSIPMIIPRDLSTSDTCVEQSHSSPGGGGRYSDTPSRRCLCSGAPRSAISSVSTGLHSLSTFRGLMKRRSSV
Kir21 block – blocks the mouse Kir2.1 inward-rectifier potassium channel; P35561; HEK293-Kir2.1, FluxOR thallium flux fluorescence; hits give low values; B-score at 10 µM; actives 0.85% (n = 310,000); AID 1672;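 active = fluorescence ratio B-score at or below minus 3 SD of library scores, with starting-brightness B-score within 2 SD, cut at about -4.2 in these data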;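 note: channel flux triggered by added potassium and thallium sulfate stimulus; B-score of peak minus minimum fluorescence over baseline after thallium stimulus; more negative B-score means stronger Kir2.1 block with less thallium influx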
KCNQ1 act – potentiators or activators of human KCNQ1 potassium channel; B-score at 10 µM; actives 0.35% (n = 310,000); CHO-K1 KCNQ1, thallium flux FluxOR fluorescence; hits give high values; AID 2648; P51787;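 active = fluorescence ratio B-score, a plate-corrected score, at least three library SD, with initial intensity B-score within 5 SD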
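assay system = KCNQ1-transfected CHO-K1 cells | medium = assay buffer with matched DMSO | probe or stimulus = depolarizing K+/Tl+ stimulus, K2SO4 and Tl2SO4 each 12.5 mM in 5x stock | dosing = single dose | incubation = dye 90 min, compound 20 min, room temperature | detection = kinetic FluxOR fluorescence, 10 s baseline plus 110 s post-stimulus | evaluation = ratio B score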
KCNK9 inh-1 – blocks the human KCNK9 two-pore domain potassium channel; HEK293 KCNK9, FluxOR thallium flux fluorescence; hits give low values; Q9NPC2; AID 488922; B-score at 10 µM; actives 1.2% (n = 310,000);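 active = ratio B-score over 3 SD below the library mean, with starting fluorescence within 5 SD of its mean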;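 note: negative B-score means less thallium flux so channel inhibition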
Target sequence (Q9NPC2 whole entry, looked up, the tested form may be a part): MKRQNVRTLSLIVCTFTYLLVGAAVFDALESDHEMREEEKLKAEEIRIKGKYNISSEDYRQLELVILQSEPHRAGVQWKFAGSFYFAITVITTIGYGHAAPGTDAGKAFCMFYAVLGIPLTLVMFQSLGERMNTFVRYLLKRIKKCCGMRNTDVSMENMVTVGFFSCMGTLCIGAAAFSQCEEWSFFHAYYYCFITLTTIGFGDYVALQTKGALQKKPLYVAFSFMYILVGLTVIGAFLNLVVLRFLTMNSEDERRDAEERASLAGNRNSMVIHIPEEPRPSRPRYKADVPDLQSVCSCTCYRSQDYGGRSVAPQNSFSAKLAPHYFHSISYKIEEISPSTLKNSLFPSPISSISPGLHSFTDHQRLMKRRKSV
hERG ctr – blocks human hERG, in counter-screen for Kir2.1 inhibitors | shares compounds with Kir21 block | hERG-expressing cells, thallium flux | inhibition, % at 10 µM | actives 20% (n = 320);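 note: host cells are CHO cells stably expressing hERG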
KCNK9 inh-2 – tests whether Kir2.1 inhibitors also affect human KCNK9; shares compounds with Kir21 block; KCNK9-expressing cells, ion flux inhibition; inhibition, % at 10 µM; actives 5% (n = 320); AID 2329
Kir2-1 patch inh – mouse Kir2.1 inward rectifier channel inhibition | shares compounds with Kir21 block | Kir2.1 cells, automated patch-clamp current inhibition | inhibition, % at 25 µM | actives 71% (n = 320)
KCNQ1 inh valid – reconfirmed blocker of the human KCNQ1 potassium channel | shares compounds with KCNQ1 block | KCNQ1 cell line, FluxOR thallium flux fluorescence | actives 93% (n = 1,600) | inhibition, % at 10 µM;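 active = primary screen active, with duplicate mean exceeding buffer control mean plus 3 SD of buffer wells, cut at about 28% in these data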;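 note: 0% = buffer control ratio and 100% = XE991 inhibitor control ratio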
CHO Tl flux – KCNQ1 inhibitor counter-screen hit in parental CHO cells | shares compounds with KCNQ1 block | parental CHO-K1, FluxOR thallium flux fluorescence ratio; hits give low values; zero means no signal rise above baseline | fluorescence ratio (Tl flux) at 10 µM | actives 21% (n = 1,600);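 active = mean of duplicate thallium-flux fluorescence ratios in parental host cells more than 5 SD below the buffer control mean, cut at about 0.38 in these data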;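 note: ratio is peak minus minimum fluorescence divided by baseline fluorescence; actives read low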
KCNQ1 ephys val – blocks human KCNQ1 current in automated patch clamp. actives 20% (n = 490). calls only at 10 µM. shares compounds with KCNQ1 block. KCNQ1-CHO cells;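 active = KCNQ1 current drop exceeding 3 SD of negative control wells, seen in both duplicate runs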;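 note: steady state current during a 2 s step from -80 to +40 mV; negative values mean current inhibition and positive values mean potentiation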
KCNQ2 inh – KCNQ1 inhibitor that also blocks rat KCNQ2 channel; KCNQ2 cells, FluxOR thallium flux fluorescence; shares compounds with KCNQ1 block; actives 71% (n = 1,600); inhibition, % at 10 µM;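 active = mean percent inhibition of the KCNQ2 thallium signal more than 5 SD above the buffer-only control wells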;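 note: KCNQ2 expressed in CHO cells; 0% = buffer control wells and 100% = XE-991 inhibitor control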
KCNQ1 KCNE1 spec – KCNQ1 inhibitor that also blocks human KCNQ1/KCNE1 channel. inhibition, % at 10 µM. actives 77% (n = 1,600). AID 652147. KCNQ1/KCNE1 cells, FluxOR thallium flux fluorescence. shares compounds with KCNQ1 block;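 active = mean percent inhibition of duplicate wells above the buffer-only control mean plus 3 SD of those controls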;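 note: 0% = buffer only wells and 100% = XE-991 inhibitor control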
KCNK9 block conf – confirmation of human KCNK9 potassium channel inhibitors | shares compounds with KCNK9 inh-1 | HEK293 KCNK9 cells, FluxOR thallium flux fluorescence | inhibition, % at 10 µM | actives 43% (n = 4,900);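 active = thallium signal inhibited by more than 5 SD of the compound-free buffer control wells, on both duplicate plates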;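 note: 0% = assay buffer control wells without compound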
Kir2-1 spec – selectivity of KCNK9 modulators against mouse Kir2.1; shares compounds with KCNK9 inh-1; Kir2.1 cells, FluxOR thallium flux fluorescence; inhibition, % at 10 µM; actives 4% (n = 4,900); AID 492993;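 active = thallium signal drop more than 5 SD beyond the mean of the no-compound control wells, seen in both duplicate plates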;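 note: signal is fluorescence rise after thallium addition divided by baseline fluorescence; plate controls were assay buffer only for no effect and full block by chlorpromazine control for full effect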
HEK293 Tl ctr – second check of KCNK9 modulator effects in non-induced HEK293 cells. actives 40% (n = 4,900). inhibition, % at 10 µM. AID 492997. shares compounds with KCNK9 inh-1. FluxOR thallium flux;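 active = thallium signal drop beyond 5 SD of the untreated control mean, on both duplicate plates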;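 note: plate controls were buffer only IC0 wells for no effect and SID17386958 at its maximal inhibitory level for full effect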
An asterisk follows results filed as active; i = inactive; . = not tested or not shown; + = active, no number. Only some compounds are listed: those with a hit (about 3.7% of all), similar ones and a draw of the others. Unless noted, the rule behind the calls is not given here.

SMILES	KCNQ1 block	hERG rescue	KCNK3 block	Kir21 block	KCNQ1 act	KCNK9 inh-1	hERG ctr	KCNK9 inh-2	Kir2-1 patch inh	others
COc1ccc2ccccc2c1CNCCc1ccccc1	i	-10	i	-8.9*	i	i	i	i	29%*
COc1cc(C)c(CNCCc2c[nH]c3ccccc23)cc1C	i	-8	i	-6.9*	i	i	i	i	9.0%*
COc1cc(CN=C(C)c2c(O)n(C3CCCCC3)c(=O)[nH]c2=O)cc(OC)c1	6*	-8	i	-0.25	i	i	.	.	.	KCNQ1 inh valid=0;CHO Tl flux=0.5;KCNQ2 inh=80%*;KCNQ1 KCNE1 spec=i
COc1ccc(CN2CCCC(C(=O)c3sccc3C)C2)cc1O (stereo not drawn)	i	1	i	-6.2*	i	i	i	i	i
CCCCCSc1cc(OC)c(CCN(C)C)cc1OC	i	-11	i	-6.3*	i	i	57%*	i	56%*
O=C(c1cccc(Cl)c1)C1CCCN(Cc2ccon2)C1 (stereo not drawn)	i	-6	i	2.3	i	i	.	.	.
CCC(=NCCOc1ccc(Cl)cc1)c1c(O)n(C)c(=O)n(C)c1=O	7*	-31	i	-0.32	i	i	.	.	.	KCNQ1 inh valid=122*;CHO Tl flux=0.34*;KCNQ2 inh=114%*;KCNQ1 KCNE1 spec=144%*
Cc1ccc2c(c1)C1CN(C)CCC1N2C(=O)Nc1cccc(Cl)c1 (stereo not drawn)	7*	-13	i	-1.4	i	i	.	.	.	KCNQ1 inh valid=0;CHO Tl flux=0.49;KCNQ2 inh=i;KCNQ1 KCNE1 spec=i
O=C(O)c1cccc2c1NC(c1cccc([N+](=O)[O-])c1)C1CC(Sc3ccccc3[N+](=O)[O-])C(Cl)C21 (stereo not drawn)	i	-3	i	0.11	16*	i	.	.	.	KCNK9 block conf=i;Kir2-1 spec=i;HEK293 Tl ctr=i
CCc1ccc(CN2CCN(Cc3ccc(SC)cc3)CC2)cc1	i	-8	i	-7.2*	i	i	60%*	i	15%*	KCNK9 block conf=i;Kir2-1 spec=60%*;HEK293 Tl ctr=i
Nc1ccc(CCN2CCN(c3cccc(C(F)(F)F)c3)CC2)cc1	i	-5	i	0.23	i	i	.	.	.	KCNK9 block conf=i;Kir2-1 spec=i;HEK293 Tl ctr=i
Nc1ccc2ccc3cccc[n+]3c2c1	24*	-44	i	-23	i	i	.	.	.	KCNQ1 inh valid=+;CHO Tl flux=0.0075*;KCNQ2 inh=i;KCNQ1 KCNE1 spec=i
CCN(CC(=O)Nc1ccc(C#N)c(Cl)c1)CC(=O)NC(C)(C)C	i	-2	i	-2.4	i	i	.	.	.
Cc1ccc(CN2CCN(Cc3ccccc3F)CC2)cc1	i	-9	i	-11*	i	i	i	i	58%*
COc1cccc(NP(=O)(Oc2ccccc2)Oc2ccccc2)c1	i	-17	i	-0.66	i	i	.	.	.
CCCCCn1c(=O)c(C(=O)Nc2ccccc2N)c(O)c2ccccc21	i	-1	i	1.9	i	i	.	.	.
O=c1cc(C(F)(F)F)c2cc3c4c(c2o1)CCCN4CCC3	37*	-16	i	-11	i	i	.	.	.	KCNQ1 inh valid=+;CHO Tl flux=0.022*;KCNQ2 inh=i;KCNQ1 KCNE1 spec=i
Cc1ccc(OP2(=O)Nc3cc(C)c(C)cc3S2)cc1 (stereo not drawn)	.	.	i	.	.	.	.	.	.
CCC(=O)c1cn(Cc2ccccc2)c2ccccc12	i	-21	i	0.01	i	i	.	.	.
COc1ccccc1N1CCN(CCc2c[nH]c3cc4c(cc23)OCO4)CC1	.	.	i	.	.	.	.	.	.
CCC(=NCc1cc(OC)cc(OC)c1)c1c(O)n(C2CCCCC2)c(=O)[nH]c1=O	i	-11	i	-1.6	i	i	.	.	.
CCC1(CC)COP(=O)(OCC(Cl)CCl)OC1 (stereo not drawn)	.	.	i	.	.	.	.	.	.
Cc1cccc(CCNCc2cc3cccc(C)c3[nH]c2=O)c1	i	-3	i	-6.9*	i	i	i	i	33%*
CN(C)C(=S)SSC(=S)N(C)C	16*	-41	i	-1.9	i	i	.	.	.	KCNQ1 inh valid=0;CHO Tl flux=0.55;KCNQ2 inh=i;KCNQ1 KCNE1 spec=i
Oc1cc(O)cc(/C=C/c2ccc(O)cc2O)c1	.	.	i	.	.	.	.	.	.
CCOc1ccccc1CNCCc1ccc2c(c1)OCO2	i	-8	i	-3.1	i	i	.	.	.
CSc1ccccc1C(=O)C1CCCN(Cc2ccn[nH]2)C1 (stereo not drawn)	i	-5	i	-1.8	i	i	.	.	.
CSc1ccc(CN2CCN(c3ccccc3C)CC2)cc1	i	-10	i	-1.5	i	i	.	.	.	KCNK9 block conf=i;Kir2-1 spec=i;HEK293 Tl ctr=i
O=C(c1ccco1)c1cn(Cc2ccccc2Cl)c2ccccc12	7*	-6	i	-0.77	i	-7.5*	.	.	.	KCNQ1 inh valid=91*;CHO Tl flux=0.38;KCNQ1 ephys val=i;KCNQ2 inh=102%*;KCNQ1 KCNE1 spec=152%*
c1cc2c(cc1[C@H]1OCC3C1CO[C@@H]3c1ccc3c(c1)OCO3)OCO2 (stereo partly drawn)	.	.	i	.	.	.	.	.	.
